Experimental data as given in ChEMBL document CHEMBL3997810, “A Novel Potent Anticancer Compound Optimized from a Natural Oridonin Scaffold Induces Apoptosis and Cell Cycle Arrest through the Mitochondrial Pathway” (J Med Chem, 2017).
Activity calls are given as the source filed them. The rule behind the calls is not given here.

What was measured:
MCF7 [1] = assay: Induction of apoptosis in human MCF7 cells after 24 hrs by Annexin-V FITC/propidium iodide staining based flow cytometry; assay type: functional, cell-based
MCF7 [2] = assay: Induction of ROS generation in human MCF7 cells at 1 uM after 36 hrs by DCF-DA staining based flow cytometry (reference value: 3.77%); assay type: functional
How it was run: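 MCF-7 cells exposed to 0–1 μM compound for 36 h, with DMSO as control; one arm pre-incubated with 2.5 mM NAC. Cells then loaded with DCF-DA at 37 °C for 15 min, harvested and resuspended in PBS. Fraction of DCF-positive cells measured by flow cytometry at Ex 480/Em 525 nm.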

MCF7 [3] = assay: Cell cycle arrest in human MCF7 cells assessed as accumulation at G1 phase at 0.125 uM after 48 hrs by propidium iodide staining based flow cytometry (reference value: 49.77%); assay type: functional
How it was run: (§1)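 MCF-7 cells, 5 × 10^4 per well, seeded overnight, then exposed to 0.125–1 μM compound, or DMSO, for 48 h. Ethanol-fixed (70%, −20 °C, 12 h) and stained with PI/RNase at 37 °C for 30 min. Phase distribution determined by flow cytometry.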

Bel-7402 [4] = assay: Cell cycle arrest in human Bel7402 cells assessed as accumulation at G1 phase at 4 uM after 48 hrs by propidium iodide staining based flow cytometry (reference value: 34.61%); assay type: functional
MCF7 [5] = assay: Cell cycle arrest in human MCF7 cells assessed as accumulation at G2/M phase at 0.5 uM after 48 hrs by propidium iodide staining based flow cytometry (reference value: 13.05%); assay type: functional; how it was run: as §1
Bel-7402 [6] = assay: Cell cycle arrest in human Bel7402 cells assessed as accumulation at G1 phase at 1 uM after 48 hrs by propidium iodide staining based flow cytometry (reference value: 34.61%); assay type: functional
KB 3-1 = assay: Antiproliferative activity against human KB-3-1 cells after 48 hrs by MTT assay; assay type: functional, cell-based; conditions: KB 3-1, 48 h
How it was run: (§2)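 Colorimetric MTT assay. KB-3-1, NCI-H460 and Bel-7404 cells were seeded at 4000 cells/well; resistant KB/CP4, NCI-H460/MX20 and Bel-7404/CP20 were seeded at 7000 cells/well. Cells were pre-incubated 24 h at 37 °C, 5% CO2, then exposed to a compound concentration series for 48 h with DMSO ≤0.25%. Absorbance read at 570 nm. Quadruplicate wells, three repeats; means ± SD.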

Mus musculus = assay: Nephrotoxicity in Balb/c nude mouse xenografted with human MCF7 cells assessed as morphological changes in kidney at 20 mg/kg/day, iv for 4 weeks by hematoxylin and eosin staining based microscopic method; assay type: toxicity, organism-based; conditions: in vivo, 672 h
How it was run: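 Male BALB/c nude mice aged six weeks received 1 × 10^6 MCF-7 cells subcutaneously in the right flank. After 7 d they were randomized and dosed 20 mg/kg iv once daily in 10% DMF/2% poloxamer/88% saline; saline control. Heart, liver, spleen, lung and kidney were fixed in 4% paraformaldehyde, paraffin-embedded, sectioned at 5 μm, H&E stained and examined microscopically.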

NCI-H460 = assay: Antiproliferative activity against human NCI-H460 cells after 48 hrs by MTT assay; assay type: functional, cell-based; conditions: NCI-H460, 48 h; how it was run: as §2
MCF7 [7] = assay: Induction of apoptosis in human MCF7 cells assessed as chromatin condensation at 0.125 to 1 uM after 36 hrs by Hoechst 33342 staining based fluorescence microscopic method; assay type: functional, cell-based
Bel-7402 [8] = assay: Cell cycle arrest in human Bel7402 cells assessed as accumulation at G2/M phase at 1 uM after 48 hrs by propidium iodide staining based flow cytometry (reference value: 56.61%); assay type: functional
Bel-7402 [9] = assay: Cell cycle arrest in human Bel7402 cells assessed as accumulation at G2/M phase at 0.5 uM after 48 hrs by propidium iodide staining based flow cytometry (reference value: 56.61%); assay type: functional
MCF7 [10] = assay: Antiproliferative activity against human MCF7 cells after 72 hrs by MTT assay; assay type: functional, cell-based; conditions: MCF7, 72 h
How it was run: (§3)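 MGC-803 and MCF-7 cells grown in DMEM (MCF-7 with 1× NEAA); Bel-7402 and K562 grown in RPMI 1640; all media with 10% FBS. Cells seeded at 3500/well, pre-incubated 24 h, then exposed to compounds in fresh medium (DMSO ≤0.25%) for 72 h at 37 °C. MTT read-out at 570 nm. Quadruplicate wells, repeated three times; means ± SD (n = 3).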

MGC-803 = assay: Antiproliferative activity against human MGC803 cells after 72 hrs by MTT assay; assay type: functional, cell-based; conditions: MGC-803, 72 h; how it was run: as §3
Bel-7402 [11] = assay: Antiproliferative activity against human Bel7402 cells after 72 hrs by MTT assay; assay type: functional, cell-based; conditions: Bel-7402, 72 h; how it was run: as §3
Bel-7402 [12] = assay: Cytotoxicity against human Bel7402 cells at 10 to 50 uM after 24 hrs by LDH assay; assay type: functional, cell-based
How it was run: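 Membrane integrity assay on MCF-7 and Bel-7402 cells seeded at ~5 × 10^3 per well for 24 h, then given compounds at 10, 20 or 50 μM. Culture medium collected and assayed with CytoTox-ONE LDH reagent for 10 min, followed by stop solution. Fluorescence read at Ex 560/Em 590 nm. Expressed as percentage of unstimulated cells.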

MCF7 [13] = assay: Induction of apoptosis in human MCF7 cells assessed as early apoptotic cells at 0.25 uM after 24 hrs by Annexin-V FITC/propidium iodide staining based flow cytometry (reference value: 2.65%); assay type: functional
MCF7 [14] = assay: Induction of apoptosis in human MCF7 cells assessed as live cells at 1 uM after 24 hrs by Annexin-V FITC/propidium iodide staining based flow cytometry (reference value: 97%); assay type: functional
MCF7 [15] = assay: Induction of mitochondrial membrane potential depolarization in human MCF7 cells after 36 hrs by JC1 staining based fluorescence microscopic method; assay type: functional, cell-based
How it was run: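 MCF-7 cells were treated with 0, 0.25, 0.5 or 1 μM for 36 h and loaded with 10 μg/mL JC-1 for 30 min at 37 °C, then washed in PBS. Monomers were read at ex 490/em 535 nm and aggregates at ex 525/em 600 nm, by plate reader or fluorescence microscopy. The red/green ratio came from 10,000 cells per group, in triplicate, mean ± SD.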

K562 = assay: Antiproliferative activity against human K562 cells after 72 hrs by MTT assay; assay type: functional, cell-based; conditions: K562, 72 h; how it was run: as §3
MCF7 [16] = assay: Cell cycle arrest in human MCF7 cells assessed as accumulation at G1 phase at 0.25 uM after 48 hrs by propidium iodide staining based flow cytometry (reference value: 49.77%); assay type: functional; how it was run: as §1
MCF7 [17] = assay: Induction of apoptosis in human MCF7 cells assessed as necrotic cells at 0.25 uM after 24 hrs by Annexin-V FITC/propidium iodide staining based flow cytometry (reference value: 0.102%); assay type: functional
MCF7 [18] = assay: Cell cycle arrest in human MCF7 cells assessed as accumulation at S phase at 0.125 uM after 48 hrs by propidium iodide staining based flow cytometry (reference value: 37.18%); assay type: functional; how it was run: as §1
Bel-7402 [19] = assay: Cell cycle arrest in human Bel7402 cells assessed as accumulation at G2/M phase at 2 uM after 48 hrs by propidium iodide staining based flow cytometry (reference value: 56.61%); assay type: functional
MCF7 [20] = assay: Induction of apoptosis in human MCF7 cells assessed as necrotic cells at 1 uM after 24 hrs by Annexin-V FITC/propidium iodide staining based flow cytometry (reference value: 0.102%); assay type: functional

- IC50 (KB 3-1): 5700 nM
- IC50 (NCI-H460): 2620 nM
- IC50 (MCF7 [10]): 80 nM
- IC50 (MGC-803): 1030 nM
- IC50 (Bel-7402 [11]): 1030 nM
- IC50 (K562): 290 nM
SMILES: C=C1C(=O)[C@]23[C@H](OC(=O)/C=C/c4ccccc4)[C@H]1CC[C@H]2[C@]12C=CCC(C)(C)[C@H]1[C@H](O)[C@]3(O)OC2
- Activity (MCF7 [1]): Dose-dependent effect
- Activity (MCF7 [2]): 24.31%
- Activity (MCF7 [3]): 49.27%
- Activity (Bel-7402 [4]): 27.44%
- Activity (MCF7 [5]): 24.23%
- Activity (Bel-7402 [6]): 32.12%
- Activity (Mus musculus): Non-Toxic
- Activity (MCF7 [7]): Active
- Activity (Bel-7402 [8]): 59.37%
- Activity (Bel-7402 [9]): 57.83%
- Activity (Bel-7402 [12]): inactive
- Activity (MCF7 [13]): 8.29%
- Activity (MCF7 [14]): 31.2%
- Activity (MCF7 [15]): Dose-dependent effect
- Activity (MCF7 [16]): 49.37%
- Activity (MCF7 [17]): 2.39%
- Activity (MCF7 [18]): 33.93%
- Activity (Bel-7402 [19]): 58.07%
- Activity (MCF7 [20]): 1.14%
